VIM-2 inh = inhibitors of Pseudomonas aeruginosa VIM-2 metallo-beta-lactamase; purified VIM-2, nitrocefin hydrolysis, epi-absorbance fluorescence; inhibition, % at 5.6 µM; 290,000 compounds, 0.89% hits;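 active = inhibition above the mean of all tested compounds plus 3 SD, cutoff set per screening run, cut at about 7.5% in these data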;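 also: red hydrolysis product quenches plate fluorescence so inhibitors raise well fluorescence; 0% = enzyme with DMSO and 100% = DMSO without enzyme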
TMEM16A act = activates or potentiates the mouse TMEM16A chloride channel | HEK293 TMEM16A/YFP-H148Q/I152L, iodide quench fluorescence; stronger effect = lower value | 340,000 compounds, 0.3% hits | B-score at 10 µM;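 active = fluorescence-ratio B-score plate-corrected deviation score at least 3 library SD below zero, with starting fluorescence score within 5 deviations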;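 also: channel opened by trigger with iodide after compound preincubation; score built on the fluorescence ratio of max minus min over baseline; more negative score means more quench and so TMEM16A activation or potentiation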
CHT PAM = allosterically activates the human high affinity choline transporter; 310,000 compounds, 0.49% hits; Q9GZV3; B-score at 10 µM; CHT-expressing cells, membrane potential dye, choline EC20; stronger effect = higher value; LV-AA mutant CHT in HEK293 cells;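 active = initial fluorescence not abnormally high and integrated response B-score, plate-corrected, over 3 SD above library mean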
Target sequence (Q9GZV3 whole entry, looked up): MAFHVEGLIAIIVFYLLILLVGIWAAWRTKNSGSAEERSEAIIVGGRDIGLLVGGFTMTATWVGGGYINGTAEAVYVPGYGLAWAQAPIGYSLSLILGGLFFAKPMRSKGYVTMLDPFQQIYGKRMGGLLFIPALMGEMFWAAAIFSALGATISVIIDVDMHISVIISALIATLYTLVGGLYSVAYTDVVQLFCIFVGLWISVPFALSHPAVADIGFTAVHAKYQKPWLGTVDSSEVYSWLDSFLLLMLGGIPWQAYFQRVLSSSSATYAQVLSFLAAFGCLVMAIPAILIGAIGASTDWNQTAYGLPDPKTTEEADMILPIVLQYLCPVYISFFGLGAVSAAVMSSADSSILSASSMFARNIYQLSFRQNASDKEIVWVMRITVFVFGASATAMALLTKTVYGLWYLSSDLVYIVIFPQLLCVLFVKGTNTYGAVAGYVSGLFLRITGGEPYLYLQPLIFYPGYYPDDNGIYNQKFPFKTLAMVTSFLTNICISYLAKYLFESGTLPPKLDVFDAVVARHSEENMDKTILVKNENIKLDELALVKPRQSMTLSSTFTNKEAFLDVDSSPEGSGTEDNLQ
CHT inh = inhibitors of human choline transporter CHT; Q9GZV3; CHT-expressing cells, membrane potential dye, choline response; stronger effect = lower value; B-score at 10 µM; 310,000 compounds, 0.86% hits; AID 488975;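 active = B-score over 3 SD under the library average, and starting fluorescence ratio not unusually high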;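 also: choline stimulus applied at its EC90 after an EC20 pre-addition; B-score computed on integrated fluorescence ratio after choline addition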
IMP-1 inh-1 = blocks Pseudomonas aeruginosa IMP-1 metallo-beta-lactamase; purified IMP-1, nitrocefin hydrolysis, epi-absorbance fluorescence; inhibition, % at 5.6 µM; 290,000 compounds, 0.45% hits; AID 1556;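 active = inhibition above the mean plus 3 SD of all compounds in the same screening run, cut at about 4.5% in these data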;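 also: 0% = IMP-1 with DMSO and 100% = DMSO wells lacking enzyme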
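System: Purified IMP-1 | Read-out basis: Percent enzyme inhibition | Controls: IMP-1 with DMSO as 0%, enzyme-free DMSO as 100% | Replicates: One well per compound | Doses: 5.6 µM nominal single concentration | Detection: Epi-absorbance fluorescence, 480 nm excitation, 530 nm emission | Incubation: 25 °C, 15 min preincubation, 25 min reaction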
ANO1 block = mouse TMEM16A channel inhibition, primary screen | HEK293 TMEM16A/YFP iodide influx fluorescence, ionomycin | normalized B-score (activity score, 25-100; higher = stronger inhibition) at 10 µM | 310,000 compounds, 1.2% hits | AID 588511;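 active = ratio plate-corrected score three or more library SD toward inhibition, starting fluorescence score within five deviations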;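 also: score derived from kinetic fluorescence span divided by baseline fluorescence per well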
IMP-1 inh-2 = selectivity counter-screen for VIM-2 inhibitors: IMP-1 metallo-beta-lactamase inhibitors; shares compounds with VIM-2 inh; purified IMP-1, nitrocefin hydrolysis, epi-absorbance fluorescence; 1,300 tested, under 10 active; inhibition, % at 5.6 µM; call rule not given here;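 also: 0% = enzyme with vehicle and 100% = vehicle without enzyme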
VIM-2 FRET inh = counter-screen for VIM-2 inhibitors: epi-absorbance artifacts via FRET; shares compounds with VIM-2 inh; purified VIM-2, CCF2 FRET substrate hydrolysis; inhibition, % at 5.6 µM; 1,300 compounds, 23% hits; AID 1857;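 active = inhibition above the mean of all tested compounds plus 3 SD, cut at about 19% in these data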;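 also: 0% = VIM-2 plus DMSO and 100% = no enzyme wells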
TEM-1 counter = blocks E. coli TEM-1 beta-lactamase in VIM-2 selectivity screen. shares compounds with VIM-2 inh. Purified TEM-1, nitrocefin hydrolysis, epi-absorbance fluorescence. inhibition, % at 5.6 µM. 1,300 compounds, 3% hits. AID 1866;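 active = inhibition above that campaign's mean inhibition plus 3 SD, cut at about 0.46% in these data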;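 also: 0% = TEM-1 with DMSO and 100% = TEM-1 with 100 µM potassium clavulanate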
VIM-2 inh conf = confirmation of P. aeruginosa VIM-2 metallo-beta-lactamase inhibitors | inhibition, % at 5.6 µM | purified VIM-2, nitrocefin hydrolysis, epi-absorbance | shares compounds with VIM-2 inh | 1,300 compounds, 96% hits;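 active = inhibition of the VIM-2 beta-lactamase enzyme above about 11% from the earlier first-round screen, limit read from the data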;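 also: 0% = VIM-2 with DMSO and 100% = buffer wells without enzyme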
* = called active by the depositor; i = inactive; . = no result given. This is a sample that favours compounds with a hit; in the whole collection about 3.4% have one here.

SMILES | VIM-2 inh | TMEM16A act | CHT PAM | CHT inh | IMP-1 inh-1 | ANO1 block | IMP-1 inh-2 | VIM-2 FRET inh | TEM-1 counter | VIM-2 inh conf
CC(=O)Nc1ccc(Nc2cc(N(C)C)c3nonc3c2[N+](=O)[O-])cc1 | 29.5* | i | i | i | -2.8 | i | -3.2 | -3.2 | -5.8 | 36.2*
CN1CCN(NC(=O)c2cc(-c3ccccn3)nc3ccccc23)CC1 | -4.8 | i | i | i | -1.9 | i | . | . | . | .
O=C(NC(=S)Nc1ccccc1N1CCCC1)c1cccc(F)c1 | 13.5* | i | i | i | -2.2 | i | -4.1 | 18.9* | -9.2 | 5.8
O=C(c1cc(COc2ccc3ncccc3c2)on1)N1CCC(O)CC1 | -0.3 | i | i | i | -0.9 | i | . | . | . | .
CCCC[C@@H](CNC)NC[C@H](Cc1ccc(O)cc1)NCCc1ccc(OCC)cc1 | 66.9* | i | i | i | 0.8 | i | -3.0 | -3.3 | -6.2 | 70.2*
Cc1oc2c(C)c3oc(=O)c(CCC(=O)N4C[C@H]5C[C@@H](C4)c4cccc(=O)n4C5)c(C)c3cc2c1C | 3.1 | i | i | i | -3.8 | i | . | . | . | .
CC1CCN(CCCNC(=O)c2cc3c(Cl)nc4ccccc4c3s2)CC1 | 23.2* | i | i | i | 0.5 | i | -2.3 | 8.6 | -4.1 | 32.4*
COc1cc2c(cc1OC)C(C)N(C(=O)c1nccnc1C(=O)O)CC2 (stereo unspecified) | 20.2* | i | i | i | -1.7 | i | -2.7 | 42.8* | -5.6 | 32.7*
CCOC(=O)c1sc(NC(=O)CSc2nc(C)cc(C)n2)c(C#N)c1C | -1.1 | i | i | i | -0.6 | i | . | . | . | .
NS(=O)(=O)c1ccc(NNC(=O)c2ccccc2)cc1 | 0.0 | i | i | i | -1.5 | i | . | . | . | .
CCN(CC)C(=O)N1CCN(S(=O)(=O)c2ccc(C)cc2)CC1 | -3.1 | i | i | i | 0.3 | i | . | . | . | .
Cc1onc(-c2ccccc2Cl)c1C(=O)Nc1ccccc1O | -2.0 | i | i | i | -4.7 | i | . | . | . | .
Cc1ccc2c(c1)[C@H]1[C@H](CO2)[C@H](c2ccccc2)[C@]2(C)C(=O)NCC(=O)N12 | . | i | . | . | . | . | . | . | . | .
COc1cc(-c2c(NC(=O)c3ccco3)oc3ccccc3c2=O)cc(OC)c1OC | -3.5 | i | i | i | -5.7 | i | . | . | . | .
O=C(COc1ccccc1Cl)NC(=S)Nc1ccccc1N1CCCC1 | 18.2* | i | i | i | -1.2 | i | -2.3 | 20.0* | -6.5 | 5.2
COc1cc(CNCc2ccccn2)ccc1OCc1cccc(Cl)c1 | 12.2* | i | i | i | -2.4 | i | -2.8 | -23.8 | -4.8 | 29.1*
Cc1nc2ccccc2c(=O)n1CC(=O)N1CCOCC1 | -1.6 | i | i | i | 1.4 | i | . | . | . | .
CCCCN(C)C(=O)c1cc2c(Cl)nc3ccccc3c2s1 | 13.1* | i | i | i | -2.1 | i | -3.2 | 2.5 | -3.9 | 19.2*
CCNC(=O)/C(C#N)=C/c1c(N2CCN(c3ccccc3)CC2)nc2c(C)cccn2c1=O | 1.3 | i | i | i | -1.5 | i | . | . | . | .
Cc1nnc2c(SC(C)C)nc3ccccc3n12 | 13.5* | i | i | i | -3.9 | i | -2.3 | 0.1 | -5.3 | 22.3*
CC(C)(C)OC(=O)NCCc1nnc(SCC(N)=O)o1 | -0.3 | i | i | i | -1.4 | i | . | . | . | .
CCCn1c(=N)c(S(=O)(=O)c2ccccc2)cc2c(=O)n3cccc(C)c3nc21 | 15.0* | i | i | i | -1.4 | i | -3.6 | -1.1 | -6.7 | 23.0*
COc1ccc(/C=C/CN2CCCC(C(=O)c3ccc(OC)c(F)c3)C2)cc1 (stereo unspecified) | 1.2 | i | i | i | -0.4 | i | . | . | . | .
C[C@H](C(=O)CC(=O)OC(C)(C)C)[C@H](O)c1ccccc1 | -3.6 | i | i | i | -3.9 | i | . | . | . | .
COc1ccc(/C=C/C(=O)Oc2cc(C)[nH]c(=O)c2[N+](=O)[O-])cc1OC | -1.0 | i | i | i | -3.8 | i | . | . | . | .
SMILES | VIM-2 inh | TMEM16A act | CHT PAM | CHT inh | IMP-1 inh-1 | ANO1 block | IMP-1 inh-2 | VIM-2 FRET inh | TEM-1 counter | VIM-2 inh conf
CN(CC(=O)NCCc1ccccc1)S(=O)(=O)c1ccc(Br)s1 | 1.5 | i | i | i | 0.8 | i | . | . | . | .
Cc1nn2c(-c3ccc(F)cc3)ccnc2c1Cl | 59.2* | i | i | i | -2.2 | i | -3.4 | -3.8 | -5.4 | 70.0*
Cc1nc2cc(-c3ccc(Cl)cc3)nn2c(NCCN(C)C)c1C | 18.6* | i | i | i | -2.8 | i | -1.7 | -3.5 | -7.0 | 44.4*
CCN1CCN(C(=O)C2CCC(=O)N(Cc3cccc(C(F)(F)F)c3)C2)CC1 (stereo unspecified) | 26.9* | i | i | i | -1.4 | i | -4.3 | -1.4 | -6.1 | 1.9
CCCOc1ccc(Cc2nn3c(=O)/c(=C/c4ccco4)sc3nc2=O)cc1 | -0.9 | i | i | i | 1.6 | i | . | . | . | .
CNC(=S)NNC(=O)c1cc(-c2cccnc2)nc2ccccc12 | -7.2 | i | i | i | -3.5 | i | . | . | . | .
CCOc1ccc(OCCC(=O)N(CC(C)C)c2c(N)n(Cc3ccccc3)c(=O)[nH]c2=O)cc1 | . | i | . | . | . | . | . | . | . | .
O=C(O)c1ccccc1Nc1ccc([N+](=O)[O-])c2nonc12 | 22.2* | i | i | i | -6.1 | i | -5.3 | 50.6* | -13.6 | 26.8*
COC(=O)c1ccsc1NC(=O)C1=COCCO1 | 13.0* | i | i | i | -0.9 | i | -2.4 | -2.5 | -5.3 | 12.2*
Clc1ccc(CNC2CCCC2)c(Cl)c1 | -2.6 | i | i | i | -2.0 | i | . | . | . | .
COc1ccc(OCC(=O)Nc2ccc(NC(=O)c3ccccc3Cl)c(OC)c2)cc1 | -2.0 | i | i | i | -1.0 | i | . | . | . | .
CCOC(=O)C(=CNc1ccc(NC2=NCC(C)S2)cc1)C(=O)OCC (stereo unspecified) | 28.0* | i | i | i | -2.4 | i | -2.2 | -7.4 | -5.6 | 44.1*
